Source: PubChem (The Scripps Research Institute Molecular Screening Center)
OX1R antag-1 – antagonists of human orexin 1 receptor (OX1R); O43613; OX1R-expressing cells, FRET antagonist read-out; inhibition, % at 6.6 µM; 330,000 compounds, 1.8% hits; in the data active means inhibition mostly above about 38%, no sharp cut-off; inactive means mostly below about 40%
TAAR1 antagonist – human TAAR1 antagonism | Q96RJ0 | CHO RD-HGA16 TAAR1, Fluo-8 calcium fluorescence, antagonist | inhibition, % at 3 µM | 360,000 compounds, 1.5% hits;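 active means inhibition above a per-plate cutoff, the mean inhibition of test compounds on that plate plus 3 SD, cut at about 49% in these data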
Target sequence (Q96RJ0 whole entry, looked up): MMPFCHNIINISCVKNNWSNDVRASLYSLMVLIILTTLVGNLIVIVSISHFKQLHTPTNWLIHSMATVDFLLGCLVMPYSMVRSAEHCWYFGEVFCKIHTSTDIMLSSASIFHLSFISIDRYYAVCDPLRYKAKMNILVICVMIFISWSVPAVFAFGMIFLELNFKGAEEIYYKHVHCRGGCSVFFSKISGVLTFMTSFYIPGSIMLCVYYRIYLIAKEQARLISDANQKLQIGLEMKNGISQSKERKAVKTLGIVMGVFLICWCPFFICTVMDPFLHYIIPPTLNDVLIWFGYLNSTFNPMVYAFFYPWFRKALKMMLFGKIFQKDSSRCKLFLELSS
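test system = CHO RD-HGA16 cells bearing hTAAR1 | replication = singlicate | controls = DMSO-only wells and EC80 β-PEA-stimulated wells | reagent = EC80 β-phenethylamine stimulus | read-out basis = percent inhibition of PEA-evoked calcium signal, max/basal emission ratio | schedule = seeding 17-24 h prior, 75-min 37 °C, 30-min RT dye loading | signal = kinetic Fluo-8 calcium fluorescence measurement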
CHO parental Ca – counter-screen for OX1R antagonists: effect in parental CHO cells; parental CHO-K1, ATP-induced calcium, Fluo-8 fluorescence; 330,000 compounds, 0.63% hits; AID 463079; inhibition, % at 5.6 µM;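 active means inhibition above that plate's mean sample inhibition plus 3 SD, cut at about 26% in these data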
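Assay system: untransfected parental CHO cell line. Also added: ATP agonist challenge. Dosing: one dose, 5.6 µM nominal. Measured by: Fluo-8 fluorescence. Read-out: % inhibition. Benchmarks: ATP wells versus no-ATP DMSO wells. Repeats: no replicates.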
GPR7 antag – antagonists of human GPR7 (neuropeptides B/W receptor 1); AID 1861; inhibition, % at 4.4 µM; P48145; GPR7-expressing cells, fluorescence antagonist assay; 290,000 compounds, 1.1% hits; in the data active means inhibition above about 16%, passing the limit was not always enough;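 further: cells stimulated with the agonist NPW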
Target sequence (P48145 whole entry, looked up): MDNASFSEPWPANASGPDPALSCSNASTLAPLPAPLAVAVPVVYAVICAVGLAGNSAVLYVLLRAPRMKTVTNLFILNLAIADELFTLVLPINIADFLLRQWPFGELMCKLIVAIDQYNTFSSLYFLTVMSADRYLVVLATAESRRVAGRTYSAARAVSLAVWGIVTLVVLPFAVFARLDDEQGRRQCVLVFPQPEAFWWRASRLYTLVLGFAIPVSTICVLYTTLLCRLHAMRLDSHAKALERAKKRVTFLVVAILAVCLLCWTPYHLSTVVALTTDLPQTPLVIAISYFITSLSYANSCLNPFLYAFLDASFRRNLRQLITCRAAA
TAAR1 ag – agonists of human TAAR1; CHO RD-HGA16 TAAR1, Fluo-8 calcium fluorescence; vehicle wells 0%, saturating PEA agonist 100%; activation, % at 3 µM; 360,000 compounds, 0.99% hits; AID 624467;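 active means activation above the mean activation of all test compounds in the run plus 3 SD, cut at about 38% in these data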
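System: CHO-derived RD-HGA16 cells with stable Gα16 and human TAAR1 / Times: 17-24 h plating, Fluo-8 75 min 37 °C, 30 min RT / Technique: calcium-sensitive Fluo-8 signal, excitation 470-495, emission 515-575 nm / Measure: % activation relative to PEA EC100 response / Benchmarks: DMSO and PEA EC100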
OX1R antag-2 – blocks the human orexin 1 receptor. CHO/OX1R cells, Fluo-8 calcium fluorescence, orexin A. inhibition, % at 5 µM. 330,000 compounds, 0.43% hits;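 active means inhibition above its plate's threshold, mean inhibition of all tested compounds on the plate plus 3 SD, cut at about 37% in these data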
OX1R HTRF conf – confirmation of human orexin 1 receptor antagonists, HTRF format; shares compounds with OX1R antag-1; OX1R-expressing cells, HTRF antagonist assay; inhibition, % at 6.6 µM; 1,800 compounds, 49% hits; AID 492964; in the data active means inhibition above about 55%;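 further: CHO cells expressing OX1R stimulated with orexin A at about EC80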
CHO-K1 HTRF cnt – counter-screen: parental CHO-K1 HTRF response. 1,800 compounds, 48% hits. parental CHO-K1 cells, HTRF counterscreen. inhibition, % at 6.6 µM. AID 493232. shares compounds with OX1R antag-1; in the data active means inhibition above about 17%
Each line names hits and unclear results; the compound was inactive in the other large screens (follow-up assays come after a bar, where shown). An excerpt weighted towards active compounds, which were near 4.6% of everything screened.

CCCCC(=O)Nc1ncc([N+](=O)[O-])s1	none
Cc1n[nH]c(=O)n(N=Cc2c[nH]c3ccccc23)c1=O	none (no result: OX1R antag-1, CHO parental Ca, GPR7 antag, OX1R antag-2)
C=CC[C@@H](CC(=O)N[C@@H](CO)Cc1ccccc1)C(=O)NC[C@@H](OC(=O)[C@@H](CC=C)Cc1ccc(F)cc1)c1ccccc1	none (no result: GPR7 antag)
O=C(NCCc1ccc(Cl)cc1)c1ccc(CS(=O)Cc2ccc(Cl)cc2)o1 (centres undefined)	none
CCN(C(=O)COC(=O)c1cc(S(=O)(=O)Nc2c(C)n(C)n(-c3ccccc3)c2=O)ccc1Cl)C1CCCCC1	OX1R antag-1 80 | OX1R HTRF conf 86 | CHO-K1 HTRF cnt inactive
O=C(CCN1C(=O)c2cccc3cccc(c23)C1=O)NCC1CCCO1 (centres undefined)	OX1R antag-1 92 | OX1R HTRF conf inactive | CHO-K1 HTRF cnt 40
CCN(CC(=O)NCc1ccc(Cl)cc1)C(=O)CN1C(=O)NC(CC)(c2ccccc2)C1=O (centres undefined)	none
O=C(CCN1C(=O)c2cccc3cccc(c23)C1=O)N1CCOCC1	OX1R antag-1 80 | OX1R HTRF conf inactive | CHO-K1 HTRF cnt 64
O=C(O)CN1C(=O)/C(=C\c2cn(CC(=O)N3CCOCC3)c3ccccc23)SC1=S	OX1R antag-1 100 | OX1R HTRF conf inactive | CHO-K1 HTRF cnt 49
Cc1nnc(N/N=C/c2cc(C)n(-c3ccc(F)cc3)c2C)n1N	OX1R antag-1 92 | OX1R HTRF conf inactive | CHO-K1 HTRF cnt inactive
O=C(CN1C(=O)S/C(=C/c2cccnc2)C1=O)N1CCOCC1	OX1R antag-1 112 | OX1R HTRF conf inactive | CHO-K1 HTRF cnt 72
CCc1ccc(NC(=O)c2cc(S(=O)(=O)N3CCCC3)ccc2F)cc1	none (no result: OX1R antag-1, CHO parental Ca, GPR7 antag, OX1R antag-2)
COC(=O)c1ccc(CNC(=O)Cn2cnc(C(=O)Nc3ccc(C)c(C)c3)n2)cc1	none (no result: GPR7 antag)
O=C(CCCCCNc1nc(=S)[nH]c2ccccc12)NCc1ccccc1Cl	none
Cn1cnnc1Sc1ccc(C(=O)OCC(=O)NCC(F)(F)F)cc1[N+](=O)[O-]	OX1R antag-1 78 | OX1R HTRF conf inactive | CHO-K1 HTRF cnt 43
CNC(=O)c1c(NC(=O)c2ccco2)sc2c1CCC2	OX1R antag-1 78 | OX1R HTRF conf inactive | CHO-K1 HTRF cnt inactive
N#Cc1cc(NC2CCCC2)c([N+](=O)[O-])cc1C#N	none
O=C(O)CCCCCNS(=O)(=O)c1cccc2c1C(=O)c1ccccc1C2=O	OX1R antag-1 138 | OX1R HTRF conf 55 | CHO-K1 HTRF cnt 86
O=C(Nc1ccc(Nc2ccccc2)cc1)c1ccc(Br)cc1	none
CS(=O)(=O)c1ccc(S(=O)CC(=O)Oc2ccc(Cl)cc2)c([N+](=O)[O-])c1 (centres undefined)	OX1R antag-1 116 (no result: TAAR1 antagonist, TAAR1 ag) | OX1R HTRF conf inactive | CHO-K1 HTRF cnt 38
Cc1ccccc1C(=O)N=c1ccn(-c2nc3ccccc3nc2NS(=O)(=O)c2ccccc2)cc1	none
COc1ccc(S(=O)(=O)N(C)C)cc1NC(=O)CCNC(=O)c1ccccc1OC	none
CCC1Oc2ccc(C)cc2N(CC(=O)N(Cc2ccc(C)o2)C2CCCC2)C1=O (centres undefined)	none
O=C(NCCSc1c[nH]c2ccccc12)c1ccco1	none
COc1cc(CNCCSc2nnnn2C)cc(Br)c1OCc1ccccc1F	OX1R antag-1 95 | OX1R HTRF conf inactive | CHO-K1 HTRF cnt inactive
N/C(=N\OC(=O)c1cccc([N+](=O)[O-])c1)c1ccccn1	OX1R antag-1 97 | OX1R HTRF conf inactive | CHO-K1 HTRF cnt 38
C/[N+]([O-])=C1\Cc2ccccc2C1=O	OX1R antag-1 105 | OX1R HTRF conf inactive | CHO-K1 HTRF cnt 63
CCOc1ccc(NS(=O)(=O)c2ccc(NC(=O)c3ccccn3)cc2)cc1	none (no result: GPR7 antag)
Cn1cc(SCC(=O)Nc2nc3ccccc3s2)c2ccccc21	none
CC(C)(C)c1ccc(S(=O)(=O)/N=C2\C=C(NS(=O)(=O)c3ccccc3)C(=O)c3ccccc32)cc1	OX1R antag-1 88 | OX1R HTRF conf inactive | CHO-K1 HTRF cnt inactive
C[n+]1cnc(-c2ccccc2)cc1-c1ccccc1	OX1R antag-1 85 | OX1R HTRF conf inactive | CHO-K1 HTRF cnt 64
CCCCCCN1CCN(C2CN(Cc3cn(Cc4ccc(C(F)(F)F)cc4)nn3)S(=O)(=O)C2)CC1 (centres undefined)	none (no result: OX1R antag-1, CHO parental Ca, GPR7 antag, OX1R antag-2)
Cc1c(NS(=O)(=O)c2cccc(C(=O)NCc3ccc(Cl)cc3)c2)c(=O)n(-c2ccccc2)n1C	OX1R antag-1 84 | OX1R HTRF conf 84 | CHO-K1 HTRF cnt inactive
CCCc1nnc(N2C(=O)c3cccc4cccc(c34)C2=O)s1	OX1R antag-1 103 | OX1R HTRF conf inactive | CHO-K1 HTRF cnt 37
Cc1cc(C)cc(Nc2cc(=O)n(C3CCCCC3)c(=O)[nH]2)c1	none
CCCCC(=O)N/N=C/c1ccc(-c2ccc([N+](=O)[O-])cc2)o1	OX1R antag-1 102 | OX1R HTRF conf inactive | CHO-K1 HTRF cnt inactive
COc1ccc(N(C)S(=O)(=O)c2cccc(C(=O)N3CCN(c4cccc(C)c4C)CC3)c2)cc1	none (no result: OX1R antag-1, CHO parental Ca, GPR7 antag, OX1R antag-2)
CO/N=C\c1cc(C(=O)c2ccc(Cl)cc2Cl)cn1C	none
COC(=O)c1ccccc1NC(=O)COc1ccc2c(c1)OCO2	OX1R antag-1 80 | OX1R HTRF conf 63 | CHO-K1 HTRF cnt inactive
COc1ccc2c(c1)O/C(=C\c1sccc1C)C2=O	OX1R antag-1 81 | OX1R HTRF conf inactive | CHO-K1 HTRF cnt inactive
O=C(C(Cc1ccccc1)n1cccc1)N1CCCCC1 (centres undefined)	none
C=CCOn1c(=O)c(-c2ccccc2)[n+]([O-])c2ccccc21	OX1R antag-1 122 | OX1R HTRF conf inactive | CHO-K1 HTRF cnt 47
COc1cc2nc(/C=C/c3cc(OC)c(OC)c(OC)c3)sc2cc1SC	OX1R antag-1 79 | OX1R HTRF conf 84 | CHO-K1 HTRF cnt inactive
COc1ccc(-c2cc(C(F)(F)F)n3ncc(C(=O)O)c3n2)cc1OC	OX1R antag-1 82 | OX1R HTRF conf inactive | CHO-K1 HTRF cnt 55
Cc1ccc(CCC(=O)Nc2ccc([N+](=O)[O-])cc2)o1	none
CC(C)CC(c1nnnn1CCc1ccccc1)N1CCN(C(=O)c2ccco2)CC1 (centres undefined)	none
CCN(CC)c1ccc(/C=N/NC(=O)c2ccoc2C)c(O)c1	OX1R antag-1 85 | OX1R HTRF conf 91 | CHO-K1 HTRF cnt inactive
CCCCc1nc2cc(C(=O)N3CCC(OC)CC3)ccc2o1	none
COc1cc(/C=N/NC(N)=O)cc([N+](=O)[O-])c1O	OX1R antag-1 91 | OX1R HTRF conf 55 | CHO-K1 HTRF cnt 62
